Source: ChEMBL document CHEMBL3407395, “Synthesis, characterization, and optimization for in vivo delivery of a nonselective isopeptidase inhibitor as new antineoplastic agent” (J Med Chem, 2015)
Activity calls are given as the source filed them. The rule behind the calls is not given here.

Columns and labels:
[1] = Cytotoxicity against human U87MG cells after 48 hrs by resazurin assay; type: functional, cell-based, U-87MG ATCC; conditions: U-87 MG
In short: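 U87MG glioblastoma cells treated with compounds; viability read by resazurin 48 h after treatment. IC50 from triplicate experiments, reported as mean and s.d.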

U-87 MG = assay: Induction of necrosis in human U87MG cells at 0.6 to 10 uM after 24 hrs by trypan blue assay; type: functional, cell-based; conditions: U-87MG ATCC
In short: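 U87MG cells treated 24 h at the indicated concentrations. Death scored as percent trypan blue-positive cells. Caspase activity measured in parallel with a rhodamine 110 bis-(N-Z-DEVD amide) fluorogenic substrate and read in relative fluorescence units.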

T98G = assay: Induction of cell death in human T98G cells at 4.2 to 18.4 uM after 24 hrs by trypan blue assay in presence of zVAD-fmk; type: functional, cell-based
[2] = molecular target: T1, Ubiquitin carboxyl-terminal hydrolase isozyme L5 (Homo sapiens, UniProt Q9Y5K5); assay: Inhibition of GST-tagged UCHL5 (unknown origin) using Ub-AMC as substrate preincubated for 30 mins before substrate addition measured after 60 mins by fluorescence assay
T1 sequence (Q9Y5K5 whole entry): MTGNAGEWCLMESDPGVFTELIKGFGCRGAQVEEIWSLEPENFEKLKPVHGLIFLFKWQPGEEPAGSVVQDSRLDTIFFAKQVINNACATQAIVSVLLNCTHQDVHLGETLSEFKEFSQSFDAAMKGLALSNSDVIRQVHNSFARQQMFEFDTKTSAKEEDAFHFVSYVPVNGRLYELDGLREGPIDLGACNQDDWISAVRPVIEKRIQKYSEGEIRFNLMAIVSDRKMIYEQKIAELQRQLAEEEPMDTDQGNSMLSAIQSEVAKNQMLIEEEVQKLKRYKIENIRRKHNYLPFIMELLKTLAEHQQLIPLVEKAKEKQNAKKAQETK
In short: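 Purified isopeptidase activity was measured with ubiquitin-AMC as fluorogenic substrate; IC50 was derived from inhibition.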

A549 [3] = assay: Induction of cell death in human A549 cells assessed as accumulation of Noxa at 1 to 5 uM after 24 hrs by immunoblot assay; type: functional, cell-based
In short: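 A549 cells dosed at three levels (2.5, 5, 10 µM or 1, 2.5, 5 µM depending on inhibitor); lysates made after 24 h. Immunoblots probed poly-ubiquitin, p53 and Noxa, quantified by densitometry; mean of two experiments.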

A549 [4] = assay: Induction of cell death in human A549 cells assessed as accumulation of poly-ubiquitinated proteins at 10 uM after 48 hrs by immunoblot assay; type: functional, cell-based
In short: (§1)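 A549 cells grown in normal or A375-conditioned medium, treated with 10 µM. Immunoblots probed poly-ubiquitin accumulation, p53 stabilization and Noxa induction.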

A549 [5] = assay: Induction of cell death in human A549 cells assessed as accumulation of p53 at 10 uM after 48 hrs by immunoblot assay; type: functional, cell-based; in short: as §1

For `O=C1/C(=C/c2ccc([N+](=O)[O-])cc2)CC(O)C/C1=C\c1ccc([N+](=O)[O-])cc1` (configuration not stated), the IC50 [1] was 4.62 µM, the Activity (U-87 MG) was “Active” and the Activity (T98G) was “inactive”. For the same molecule, the IC50 [2] was 43 µM, the Activity (A549 [3]) was “Active” and the Activity (A549 [4]) was “Active”. For the same molecule, the Activity (A549 [5]) was “Active”.
